According to ChEMBL document CHEMBL1926565, “Synthesis, antiproliferative activities and telomerase inhibition evaluation of novel asymmetrical 1,2-disubstituted amidoanthraquinone derivatives” (Eur J Med Chem, 2012):

How the values were obtained:
Format in all cases: functional
NCI-H322M [1] = experiment: Cytotoxicity against human NCI-H322M cells assessed as cellular growth at 10 uM
Method in brief: (§1)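 Single-dose screen run by the NCI across its 60-human-tumour-cell-line panel; growth recorded for each cell line.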

HCT-15 [2] = experiment: Cytotoxicity against human HCT15 cells assessed as cellular growth at 10 uM; method in brief: as §1
HCC 2998 [3] = experiment: Cytotoxicity against human HCC2998 cells assessed as cellular growth at 10 uM; method in brief: as §1
MDA-MB-435 [4] = experiment: Cytotoxicity against human MDA-MB-435 cells assessed as cellular growth at 10 uM; method in brief: as §1
SK-MEL-5 [5] = experiment: Cytotoxicity against human SK-MEL-5 cells assessed as cellular growth at 10 uM
SK-OV-3 = experiment: Cytotoxicity against human SKOV3 cells assessed as cellular growth at 10 uM
OVCAR-3 = experiment: Cytotoxicity against human OVCAR3 cells assessed as cellular growth at 10 uM; method in brief: as §1
SNB-19 = experiment: Cytotoxicity against human SNB19 cells assessed as cellular growth at 10 uM
SK-MEL-28 = experiment: Cytotoxicity against human SK-MEL-28 cells assessed as cellular growth at 10 uM; method in brief: as §1
HOP-92 = experiment: Cytotoxicity against human HOP92 cells assessed as cellular growth at 10 uM; method in brief: as §1
KM12 = experiment: Cytotoxicity against human KM12 cells assessed as cellular growth at 10 uM; method in brief: as §1
T47D [6] = experiment: Cytotoxicity against human T47D cells assessed as cellular growth at 10 uM
OVCAR-5 = experiment: Cytotoxicity against human OVCAR5 cells assessed as cellular growth at 10 uM; method in brief: as §1
NCI-H460 = experiment: Cytotoxicity against human NCI-H460 cells assessed as cellular growth at 10 uM; method in brief: as §1
HCT-116 [7] = experiment: Cytotoxicity against human HCT116 cells assessed as cellular growth at 10 uM; method in brief: as §1
ACHN = experiment: Cytotoxicity against human ACHN cells assessed as cellular growth at 10 uM; method in brief: as §1
LOX IMVI [8] = experiment: Cytotoxicity against human LOXIMVI cells assessed as cellular growth at 10 uM; method in brief: as §1
[9] = Cytotoxicity against human Hs 578T cells assessed as cellular growth at 10 uM; method in brief: as §1
SR [10] = experiment: Cytotoxicity against human SR cells assessed as cellular growth at 10 uM
COLO 205 = experiment: Anticancer activity against human COLO205 cells
Method in brief: (§2)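 NCI 60-human-tumour-cell-line panel. Selected analogues were first run at one dose, then some were carried into multi-dose testing. GI50 (50% growth inhibition), TGI (total growth inhibition) and LC50 (50% cell kill) were read as values interpolated where the dose–response curves cross these levels.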

TK-10 = experiment: Anticancer activity against human TK10 cells
OVCAR-4 = experiment: Anticancer activity against human OVCAR4 cells; method in brief: as §2
A498 = experiment: Anticancer activity against human A498 cells; method in brief: as §2
LOX IMVI [11] = experiment: Anticancer activity against human LOXIMVI cells; method in brief: as §2
MCF7 = experiment: Anticancer activity against human MCF7 cells; method in brief: as §2
UACC-62 = experiment: Anticancer activity against human UACC62 cells
OVCAR-8 = experiment: Anticancer activity against human OVCAR8 cells; method in brief: as §2
RXF 393 = experiment: Anticancer activity against human RXF393 cells; method in brief: as §2
HT-29 = experiment: Anticancer activity against human HT-29 cells; details: read-out: LC50 (the source's name); method in brief: as §2
MDA-MB-468 = experiment: Anticancer activity against human MDA-MB-468 cells; method in brief: as §2
DU-145 = experiment: Anticancer activity against human DU145 cells; method in brief: as §2
NCI-H322M [12] = experiment: Anticancer activity against human NCI-H322M cells; method in brief: as §2
HCT-116 [13] = experiment: Anticancer activity against human HCT116 cells; method in brief: as §2
MDA-MB-435 [14] = experiment: Anticancer activity against human MDA-MB-435 cells; method in brief: as §2
T47D [15] = experiment: Anticancer activity against human T47D cells
RPMI-8226 = experiment: Anticancer activity against human RPMI8226 cells; method in brief: as §2
BT-549 = experiment: Anticancer activity against human BT549 cells; method in brief: as §2
MDA-MB-231 = experiment: Anticancer activity against human MDA-MB-231 cells; method in brief: as §2
SK-MEL-2 = experiment: Anticancer activity against human SK-MEL-2 cells; method in brief: as §2
SF-295 = experiment: Anticancer activity against human SF295 cells; details: read-out: LC50 (the source's name); method in brief: as §2
SR [16] = experiment: Anticancer activity against human SR cells; method in brief: as §2
M14 = experiment: Anticancer activity against human M14 cells; method in brief: as §2
CAKI-1 = experiment: Anticancer activity against human Caki1 cells; method in brief: as §2
[17] = Anticancer activity against human Hs 578T cells; method in brief: as §2
UO-31 = experiment: Anticancer activity against human UO31 cells; details: read-out: LC50 (the source's name)
HCT-15 [18] = experiment: Anticancer activity against human HCT15 cells; method in brief: as §2
SK-MEL-5 [19] = experiment: Anticancer activity against human SK-MEL-5 cells; method in brief: as §2
UACC-257 = experiment: Anticancer activity against human UACC257 cells
HCC 2998 [20] = experiment: Anticancer activity against human HCC2998 cells; details: read-out: LC50 (the source's name); method in brief: as §2
NCI/ADR-RES = experiment: Anticancer activity against human NCI/ADR-RES cells; method in brief: as §2
[21] = read-out: LC50 (the source's name)

Cc1ccc(C(=O)Nc2c(NC(=O)CN3CCCC3)ccc3c2C(=O)c2ccccc2C3=O)cc1
Activity (NCI-H322M [1]): 82.5% | Activity (HCT-15 [2]): 73.22% | Activity (HCC 2998 [3]): 84.6% | Activity (MDA-MB-435 [4]): 79.14% | Activity (SK-MEL-5 [5]): 61.74% | Activity (SK-OV-3): 82.13% | Activity (OVCAR-3): 77.82% | Activity (SNB-19): 108.22% | Activity (SK-MEL-28): 92.18% | Activity (HOP-92): 59.33% | Activity (KM12): 51.05% | Activity (T47D [6]): 44.33% | Activity (OVCAR-5): 102.31% | Activity (NCI-H460): 61.05% | Activity (HCT-116 [7]): 58.46% | Activity (ACHN): 82.23% | Activity (LOX IMVI [8]): 80.62% | Activity [9]: 69.39%

Cc1ccc(C(=O)Nc2ccc3c(c2NC(=O)c2ccc(C)cc2)C(=O)c2ccccc2C3=O)cc1
Activity (NCI-H322M [1]): 97.74% | Activity (HCT-15 [2]): 102.44% | Activity (HCC 2998 [3]): 84.68% | Activity (SK-MEL-5 [5]): 94.04% | Activity (SK-OV-3): 109.62% | Activity (OVCAR-3): 97.9% | Activity (SNB-19): 103.91% | Activity (SR [10]): 87.69% | Activity (SK-MEL-28): 99.46% | Activity (HOP-92): 91.21% | Activity (KM12): 94.21% | Activity (T47D [6]): 100% | Activity (OVCAR-5): 110.18% | Activity (NCI-H460): 88.62% | Activity (HCT-116 [7]): 78.55% | Activity (ACHN): 112.43% | Activity (LOX IMVI [8]): 84.41% | Activity [9]: 105.96%

Cc1ccc(C(=O)Nc2c(NC(=O)CCl)ccc3c2C(=O)c2ccccc2C3=O)cc1
GI50 (COLO 205): 2.95 µM | LC50 (COLO 205): 23.7 µM | TGI (COLO 205): 9.65 µM | GI50 (TK-10): 2.34 µM | TGI (TK-10): 4.94 µM | CC50 (TK-10; [21]): 29.2 µM | GI50 (OVCAR-4): 5.52 µM | TGI (OVCAR-4): 12 µM | CC50 (OVCAR-4; [21]): 25.9 µM | GI50 (A498): 9.87 µM | TGI (A498): 22.5 µM | CC50 (A498; [21]): > 50 µM | GI50 (LOX IMVI [11]): 0.78 µM | TGI (LOX IMVI [11]): 1.84 µM | CC50 (LOX IMVI [11]; [21]): 4.29 µM | Activity (NCI-H322M [1]): 95.05% | GI50 (MCF7): 1.12 µM | TGI (MCF7): 4.95 µM | CC50 (MCF7; [21]): > 50 µM | GI50 (UACC-62): 9.92 µM | TGI (UACC-62): 17.9 µM | CC50 (UACC-62; [21]): 32.2 µM | GI50 (OVCAR-8): 3.32 µM | TGI (OVCAR-8): 28.5 µM | CC50 (OVCAR-8; [21]): > 50 µM | GI50 (RXF 393): 7.84 µM | TGI (RXF 393): 16.5 µM | CC50 (RXF 393; [21]): 34.6 µM | Activity (HCT-15 [2]): -50.22% | CC50 (HT-29): > 50 µM | GI50 (MDA-MB-468): 0.83 µM | TGI (MDA-MB-468): 1.82 µM | CC50 (MDA-MB-468; [21]): 3.98 µM | Activity (MDA-MB-435 [4]): 4.82% | GI50 (DU-145): 2.69 µM | TGI (DU-145): 9.07 µM | CC50 (DU-145; [21]): 23 µM | GI50 (NCI-H322M [12]): 3.76 µM | LC50 (50% cell kill) (NCI-H322M [12]): 45.4 µM | TGI (NCI-H322M [12]): 13.7 µM | GI50 (HCT-116 [13]): 1.05 µM | TGI (HCT-116 [13]): 2.46 µM | CC50 (HCT-116 [13]; [21]): 9.32 µM | GI50 (MDA-MB-435 [14]): 5.73 µM | TGI (MDA-MB-435 [14]): 19.5 µM | CC50 (MDA-MB-435 [14]; [21]): > 50 µM | GI50 (T47D [15]): 1.19 µM | TGI (T47D [15]): 4.04 µM | CC50 (T47D [15]; [21]): 46.3 µM | GI50 (RPMI-8226): 1.35 µM | LC50 (50% cell kill) (RPMI-8226): > 50 µM | TGI (RPMI-8226): > 50 µM | Activity (SK-MEL-5 [5]): -98.72% | GI50 (BT-549): 2.58 µM | TGI (BT-549): 16.3 µM | CC50 (BT-549; [21]): > 50 µM | Activity (SK-OV-3): 106.24% | GI50 (MDA-MB-231): 6.51 µM | TGI (MDA-MB-231): > 50 µM | CC50 (MDA-MB-231; [21]): > 50 µM | GI50 (SK-MEL-2): 1.34 µM | TGI (SK-MEL-2): 4.4 µM | CC50 (SK-MEL-2; [21]): > 50 µM | Activity (OVCAR-3): -92.86% | CC50 (SF-295): 42.2 µM | GI50 (SR [16]): 1.59 µM | LC50 (SR [16]): > 50 µM | TGI (SR [16]): > 50 µM | GI50 (M14): 4.72 µM | TGI (M14): 12.4 µM | CC50 (M14; [21]): 31.4 µM | Activity (SNB-19): 88.4% | Activity (SR [10]): -19.84% | Activity (SK-MEL-28): -31.94% | Activity (HOP-92): -68.77% | GI50 (CAKI-1): 6.87 µM | TGI (CAKI-1): 15.2 µM | CC50 (CAKI-1; [21]): 33.7 µM | Activity (KM12): -19.53% | Activity (T47D [6]): -49.46% | Activity (OVCAR-5): 109.55% | Activity (NCI-H460): 95.65% | GI50 [17]: 1.64 µM | TGI [17]: 9.12 µM | CC50 [17, 21]: > 50 µM | CC50 (UO-31): 41.3 µM | Activity (HCT-116 [7]): -54.27% | LC50 (HCT-15 [18]): 28.4 µM | GI50 (SK-MEL-5 [19]): 0.83 µM | TGI (SK-MEL-5 [19]): 1.53 µM | CC50 (SK-MEL-5 [19]; [21]): 2.83 µM | Activity (ACHN): 21.92% | GI50 (UACC-257): 1.61 µM | TGI (UACC-257): 6.27 µM | CC50 (UACC-257; [21]): 24.3 µM | CC50 (HCC 2998 [20]): 29.4 µM | Activity (LOX IMVI [8]): -57.05% | GI50 (NCI/ADR-RES): 9.46 µM | TGI (NCI/ADR-RES): 30.7 µM | CC50 (NCI/ADR-RES; [21]): > 50 µM
